Experimental data from different studies.
Protocols differ between the studies behind these lines.
Read-out: metabolic stability
Species: human

Nc1nc(-c2ccc(NC(=O)c3ccc(Cl)c(Cl)c3)cc2F)c[nH]1  scaled CLint (liver microsomes; 5 µM; 1 h; pH 7.4): 0.654 L/h/kg
Cn1cc([C@H]2C[C@H]3CSC(N)=N[C@@]3(c3ccc(F)cc3F)CO2)cn1  scaled CLint (liver microsomes): 0.546 L/h/kg
O=C1c2ccc(COc3cccc(F)c3)nc2CCN1c1ccc(F)cc1  scaled CLint (liver microsomes): 0.528 L/h/kg
COc1ccc2nc3cc(Cl)ccc3c(Nc3cc(CN4CCCC4)c(O)c(CN4CCCC4)c3)c2n1  scaled CLint (hepatocytes; 1 µM): 0.228 L/h/kg
Cc1coc([C@H]2C[C@H]3CSC(N)=N[C@@]3(c3ccc(F)cc3F)CO2)n1  scaled CLint (liver microsomes): 4.18 L/h/kg
O=C(Nc1ccc(N2C(=O)c3cccc(Cl)c3C2=O)c(Cl)c1)c1ncccc1Cl  scaled CLint (liver microsomes; 1 µM; pH 7.4): 1.03 L/h/kg
CC(=O)Nc1cc(Nc2cc(NC3CC3)n3ncc(C#N)c3n2)ccc1N1CCC[C@H](O)C1  scaled CLint (hepatocytes; 1 µM; serum-free): 4.38 L/h/kg
O=C1c2ccc(OCc3cccc(F)c3)nc2CCN1c1ccc(F)cn1  scaled CLint (liver microsomes): 1.08 L/h/kg
Cc1cc(NC(=O)Cc2ccc(F)c(C#N)c2)n(CC2CCCCC2)n1  scaled CLint (liver microsomes): 38.9 L/h/kg
C[C@H]1SC(N)=N[C@@]2(c3ccc(F)cc3F)CO[C@@H](c3cnn(C)c3)C[C@@H]12  scaled CLint (liver microsomes): < 0.48 L/h/kg
O=C1C2N=CN3C(NCc4c(F)ccc5c4CCO5)=NC=C(c4cnc(C(F)(F)F)cc4CN1CC(F)F)C23 (centres unmarked)  scaled CLint (liver microsomes; 100 µM; 30 min): 0.684 L/h/kg
Cc1cc([C@H]2C[C@H]3[C@@H](C)SC(N)=N[C@@]3(c3ccc(F)cc3F)CO2)on1  scaled CLint (liver microsomes): < 0.48 L/h/kg
Nc1nc(-c2ccc(NC(=O)Nc3cccc(-c4c[nH]c(N)n4)c3F)cc2F)c[nH]1  scaled CLint (liver microsomes; 5 µM; pH 7.4): < 1.25 L/h/kg
Cc1ccc(F)c2cc(C(=O)N[C@@H]3CCC[C@H](N4CCN(C)C(=O)C4)C3)[nH]c12  scaled CLint (hepatocytes; 0.5 µM; 2 h): 1.42 L/h/kg
Nc1nc(-c2ccc(NC(=O)Nc3cc(Br)cc(Br)c3)cc2)c[nH]1  scaled CLint (liver microsomes; 5 µM; pH 7.4): < 0.624 L/h/kg
CC(C)(C)n1cc2c(n1)C(O)C(C)(C)C1(CCN(C(=O)c3ccc4[nH]ncc4c3)CC1)O2 (centres unmarked)  scaled CLint (liver microsomes): 1.02 L/h/kg
CCCN(C)Cc1cc(-c2[nH]c3cccc(F)c3c(=O)c2C)ccc1Cc1ccc(OC(F)(F)F)cc1  scaled CLint (liver microsomes): 62.6 L/h/kg
CC(C)N1Cc2cc(C(F)(F)F)ncc2C2=CN=C(NCc3c(F)ccc4c3CCO4)N3C=NC(C1=O)C23 (centres unmarked)  scaled CLint (liver microsomes; 100 µM; 30 min): 0.339 L/h/kg
CC(=O)N(C)C1CCN(c2cc(F)cc(NC(=O)c3cc4c(F)ccc(C)c4[nH]3)c2)C1 (centres unmarked)  scaled CLint (hepatocytes; 0.5 µM; 2 h): 3.84 L/h/kg
Cc1cc([C@H]2C[C@H]3CSC(N)=N[C@@]3(c3ccc(F)cc3F)CO2)on1  scaled CLint (liver microsomes): 3.31 L/h/kg
